Source: ChEMBL document CHEMBL1141025, “Replacing alkyl sulfonamide with aromatic sulfonamide in sulfonamide-type RXR agonists favors switch towards antagonist activity” (Bioorg Med Chem Lett, 2009)
The source made the active and inactive calls. The rule behind the calls is not given here.

What was measured:
[1] = target: T1, Retinoic acid receptor RXR-alpha (Homo sapiens, UniProt P19793); experiment: Antagonist activity at RXRalpha expressed in african green monkey COS1 cells assessed as inhibition of LGD-1069-induced agonist activity; format: functional, cell-based, COS-1
T1 sequence (P19793 whole entry): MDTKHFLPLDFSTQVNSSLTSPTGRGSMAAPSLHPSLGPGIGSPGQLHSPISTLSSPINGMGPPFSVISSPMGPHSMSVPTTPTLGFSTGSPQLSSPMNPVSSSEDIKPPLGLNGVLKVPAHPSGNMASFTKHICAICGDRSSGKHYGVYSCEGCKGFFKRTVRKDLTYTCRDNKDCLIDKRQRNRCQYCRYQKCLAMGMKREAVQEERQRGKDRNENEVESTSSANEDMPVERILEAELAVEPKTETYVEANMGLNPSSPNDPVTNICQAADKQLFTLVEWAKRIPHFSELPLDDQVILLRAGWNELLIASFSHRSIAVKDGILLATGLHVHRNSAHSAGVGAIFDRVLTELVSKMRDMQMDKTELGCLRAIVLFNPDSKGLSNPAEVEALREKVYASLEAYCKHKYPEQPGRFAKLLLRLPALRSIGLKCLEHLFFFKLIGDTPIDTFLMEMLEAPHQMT

[2] = target: T2, Retinoic acid receptor RXR-beta (Homo sapiens, UniProt P28702); experiment: Antagonist activity at RXRbeta expressed in african green monkey COS1 cells assessed as inhibition of LGD-1069-induced agonist activity; format: functional, cell-based, COS-1
T2 sequence (P28702 whole entry): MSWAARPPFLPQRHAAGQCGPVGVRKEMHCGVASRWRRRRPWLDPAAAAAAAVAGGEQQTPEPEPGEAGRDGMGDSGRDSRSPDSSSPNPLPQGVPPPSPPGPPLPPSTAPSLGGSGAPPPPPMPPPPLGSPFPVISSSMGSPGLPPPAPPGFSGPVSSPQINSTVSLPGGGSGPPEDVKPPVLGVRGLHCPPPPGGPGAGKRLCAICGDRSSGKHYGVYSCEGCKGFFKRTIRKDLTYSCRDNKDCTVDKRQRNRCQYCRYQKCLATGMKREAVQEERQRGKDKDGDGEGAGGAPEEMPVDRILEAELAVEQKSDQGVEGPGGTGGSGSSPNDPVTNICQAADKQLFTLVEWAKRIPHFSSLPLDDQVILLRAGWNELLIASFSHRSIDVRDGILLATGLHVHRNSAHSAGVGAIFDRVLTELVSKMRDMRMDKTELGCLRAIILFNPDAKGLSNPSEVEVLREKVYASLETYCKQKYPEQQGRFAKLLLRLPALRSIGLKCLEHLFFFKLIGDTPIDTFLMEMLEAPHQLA
Procedure, shortened: (§1)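 Luciferase reporter gene assay in COS-1 cells measuring inhibition of LGD1069-driven activity. IC50 is taken from full dose–response curves spanning 10^-7 to 10^-5 M.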

[3] = target: T3, Retinoic acid receptor RXR-gamma (Homo sapiens) (UniProt P48443); experiment: Agonist activity at RXRgamma expressed in african green monkey COS1 cells by luciferase reporter gene assay relative to LGD1069; format: functional, cell-based; settings: COS-1
T3 sequence (whole entry): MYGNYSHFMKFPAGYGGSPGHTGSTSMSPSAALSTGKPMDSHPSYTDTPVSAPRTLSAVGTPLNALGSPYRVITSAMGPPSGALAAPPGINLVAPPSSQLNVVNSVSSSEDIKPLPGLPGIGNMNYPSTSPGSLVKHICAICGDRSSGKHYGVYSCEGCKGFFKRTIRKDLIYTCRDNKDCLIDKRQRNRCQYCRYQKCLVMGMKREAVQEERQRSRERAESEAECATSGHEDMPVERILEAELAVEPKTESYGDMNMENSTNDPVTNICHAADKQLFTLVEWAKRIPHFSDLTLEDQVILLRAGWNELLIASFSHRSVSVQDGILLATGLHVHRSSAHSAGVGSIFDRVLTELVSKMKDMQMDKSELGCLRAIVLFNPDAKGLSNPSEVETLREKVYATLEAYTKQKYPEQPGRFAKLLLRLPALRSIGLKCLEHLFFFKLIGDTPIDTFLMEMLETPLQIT
Procedure, shortened: (§2)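 Luciferase reporter gene assay in COS-1 cells. Each subtype's activity is expressed relative to 1 μM LGD1069, an RXR pan-agonist, used as the reference.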

[4] = target: T4, Retinoic acid receptor RXR-beta (Homo sapiens) (UniProt P28702); experiment: Agonist activity at RXRbeta expressed in african green monkey COS1 cells by luciferase reporter gene assay relative to LGD1069; format: functional, cell-based; settings: COS-1; procedure, shortened: as §2
T4 sequence (whole entry): T2 sequence (P28702 whole entry)

[5] = target: T5, Retinoic acid receptor RXR-alpha (Homo sapiens) (UniProt P19793); experiment: Agonist activity at RXRalpha expressed in african green monkey COS1 cells by luciferase reporter gene assay relative to LGD1069; format: functional, cell-based; settings: COS-1; procedure, shortened: as §2
T5 sequence (whole entry): T1 sequence (P19793 whole entry)

[6] = target: T6, Retinoic acid receptor RXR-gamma (Homo sapiens, UniProt P48443); experiment: Antagonist activity at RXRgamma expressed in african green monkey COS1 cells assessed as inhibition of LGD-1069-induced agonist activity; format: functional, cell-based, COS-1; procedure, shortened: as §1
T6 sequence (P48443 whole entry): T3 sequence (whole entry)

| IC50 [1] [µM] | IC50 [2] [µM] | Activity [3] | Activity [4] | Activity [5] | IC50 [6] [µM] | SMILES |
| --- | --- | --- | --- | --- | --- | --- |
| 2.7 | 3.9 | inactive | inactive | inactive | 6.6 | COc1ccc(S(=O)(=O)N(c2ccc3c(c2)C(C)(C)CCC3(C)C)c2ccc(C(=O)O)cn2)cc1 |
| 4.1 | 0.87 | inactive | inactive | inactive | 4.5 | CC1(C)CCC(C)(C)c2cc(N(c3ccc(C(=O)O)cn3)S(=O)(=O)c3ccc(Cl)cc3)ccc21 |
| > 10 | > 10 | – | – | – | > 10 | CCCCS(=O)(=O)N(c1ccc2c(c1)C(C)(C)CCC2(C)C)c1ccc(C(=O)O)cn1 |
| > 10 | > 10 | inactive | inactive | inactive | > 10 | CC1(C)CCC(C)(C)c2cc(N(c3ccc(C(=O)O)cn3)S(=O)(=O)c3ccccc3)ccc21 |
| – | 0.044 | – | – | – | 0.38 | CN1c2ccc([N+](=O)[O-])cc2N=C(c2ccc(C(=O)O)cc2)c2cc3c(cc21)C(C)(C)CCC3(C)C |
| > 10 | > 10 | inactive | inactive | inactive | > 10 | CC1(C)CCC(C)(C)c2cc(N(c3ccc(C(=O)O)cn3)S(=O)(=O)c3ccc([N+](=O)[O-])cc3)ccc21 |
| 5.2 | 3 | inactive | inactive | inactive | 3.8 | Cc1ccc(S(=O)(=O)N(c2ccc3c(c2)C(C)(C)CCC3(C)C)c2ccc(C(=O)O)cn2)cc1 |
| 3.2 | 0.75 | inactive | inactive | inactive | 2.7 | CC1(C)CCC(C)(C)c2cc(N(c3ccc(C(=O)O)cn3)S(=O)(=O)c3ccc(C(F)(F)F)cc3)ccc21 |
